# Screening results from PubChem BioAssay.
# SENP8 block-1: SENP8 protease inhibition; inhibition, % at 10 µM; hit rate 1.2% among 330,000; purified SENP8, Z-RLRGG-aminoluciferin cleavage, luminescence; in the data active = inhibition above about 50%
# SENP6 block: SENP6 protease inhibition | Recombinant SENP6 catalytic domain, aminoluciferin luminescence | inhibition, % at 10 µM | hit rate 1.8% among 330,000 | AID 2599;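 active = inhibition above about 50% at the single tested dose, limit read from the data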;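 note: plate controls were DMSO wells with enzyme for no effect and DMSO wells lacking enzyme for full effect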
# SENP8 block-2: SENP8 (human) protease inhibition; Q96LD8; recombinant SENP8, Nedd8 substrate fluorescence; inhibition, % at 20 µM; hit rate 0.64% among 360,000; AID 602440; in the data active = inhibition mostly above about 40%, no sharp cut-off; inactive = mostly below about 27%
# Platelet DG rel: platelet dense granule release activity | inhibition, %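 (compounds screened at 7.5 µM in platelet-rich plasma)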 | hit rate 0.22% among 300,000 | human platelet-rich plasma, SFLLRN dense granule ATP release, luminescence;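 active = mean replicate score, as percent of positive control, at or above 50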
# SENP1 FRET inh: blocks the human SENP1 SUMO protease catalytic domain | recombinant SENP1 catalytic domain, CyPet-SUMO1-YPet FRET cleavage | AID 624204 | hit rate 0.21% among 360,000 | inhibition, % at 10 µM | Q9P0U3;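 active = inhibition at least 30% at 10 µM, raw YFP signal under a set limit, fluorescence ratio 0.5 to 1.5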;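 note: 0% = enzyme with DMSO and 100% = no enzyme wells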
# Target sequence (Q9P0U3 419-644 limits assumed): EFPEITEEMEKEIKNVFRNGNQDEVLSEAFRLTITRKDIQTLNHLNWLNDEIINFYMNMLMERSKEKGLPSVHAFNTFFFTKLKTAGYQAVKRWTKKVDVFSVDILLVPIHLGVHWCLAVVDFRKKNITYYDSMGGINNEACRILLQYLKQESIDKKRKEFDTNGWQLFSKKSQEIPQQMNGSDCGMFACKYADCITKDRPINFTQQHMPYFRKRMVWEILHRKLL
#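 System: Recombinant human SENP1 catalytic domain, His6-tagged | Incubation: Enzyme reaction for 50 min at room temperature, dark | Medium: Tris pH 8 with BME, BSA, NP40 and catalase | Also added: 25 nM SUMO1 FRET substrate | Compound: 10 µM single point, 0.5% DMSO | Measured by: FRET fluorescence in CFP and YFP emission channels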
# SENP7 inh: blocks the human protease SENP7; Q9BQF6; recombinant SENP7, Z-RLRGG-aminoluciferin luminescence, 40 min; inhibition, % at 5 µM; hit rate 1.5% among 330,000; AID 434973;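 active = inhibition above about 50% at the single test dose, limit read from the data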;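 note: plate controls were DMSO with enzyme for no effect and no enzyme buffer wells for full effect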
# SENP8 confirm: confirmation of human SENP8 protease inhibitors. shares compounds with SENP7 inh. Recombinant SENP8, Z-RLRGG-aminoluciferin luminescence, 60 min. inhibition, % at 12.5 µM. hit rate 40% among 6,200;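 active = mean inhibition across replicates above about 50%, limit read from the data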
# SENP6 conf: confirmation of human SENP6 protease inhibitors; shares compounds with SENP7 inh; recombinant SENP6, Z-RLRGG-aminoluciferin luminescence; inhibition, % at 12.5 µM; hit rate 58% among 6,200
# SENP7 conf: confirmation of human SENP7 protease inhibitors. shares compounds with SENP7 inh. recombinant SENP7, Z-RLRGG-aminoluciferin luminescence, 40 min. inhibition, % at 12.5 µM. hit rate 69% among 6,200. AID 488917
# Casp3 select: selectivity test for SENP inhibitors: human caspase-3 inhibition; shares compounds with SENP7 inh; purified caspase-3, Z-DEVD-aminoluciferin luminescence, 60 min; inhibition, % at 12.5 µM; hit rate 60% among 6,200;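 active = mean inhibition above about 50%, limit read from the data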;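 note: plate controls were enzyme with DMSO for no effect and wells without caspase-3 for full effect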
# Target sequence (P42574 28-227 limits assumed): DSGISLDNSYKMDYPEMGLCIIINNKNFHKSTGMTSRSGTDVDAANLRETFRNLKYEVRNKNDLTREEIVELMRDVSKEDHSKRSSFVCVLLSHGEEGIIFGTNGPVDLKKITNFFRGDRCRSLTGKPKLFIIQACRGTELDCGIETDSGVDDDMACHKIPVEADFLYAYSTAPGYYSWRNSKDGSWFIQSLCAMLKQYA
# Luc interf: luminescence interference (SENP counter-screen); shares compounds with SENP7 inh; Pre-incubated SENP8/Z-RLRGG-aminoluciferin, luciferase luminescence interference; AID 488919; hit rate 39% among 6,200; inhibition, % at 12.5 µM;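 active = mean inhibition above about 50% when retested at one dose, limit read from the data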;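 note: plate controls were DMSO wells with completed reaction for no effect and substrate without enzyme for full effect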
# The depositor's hits bear a star; . = no result given. Compounds with a hit are over-represented: about 2.6% of the library has one in this group of screens.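 Rule for the calls, unless noted: active = mean inhibition above about 50% in the one-dose retest (limit read from the data); inactive = the rest.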
SMILES,SENP8 block-1,SENP6 block,SENP8 block-2,Platelet DG rel,SENP1 FRET inh,SENP7 inh,SENP8 confirm,SENP6 conf,SENP7 conf,Casp3 select,Luc interf
COc1ccc(C(=O)Nc2ccc3ccccc3n2)c(OC)c1OC,66*,82*,-37,2,1,86*,58*,46,57*,45,5
O=C(Nc1cccc(O)c1)C(=O)Nc1ccccn1,87*,96*,16,71*,3,97*,93*,93*,100*,96*,82*
Cc1ccc(NC(=O)CN2C(=O)NC3(CCCC3)C2=O)nc1,4,3,8,-3,1,6,.,.,.,.,.
Cc1csc(NC(=O)c2cc3ccccc3o2)n1,79*,85*,-64,.,-19,90*,86*,82*,97*,90*,86*
Cc1ccc(C(=O)N2CCc3ccccc32)o1,88*,91*,7,20,1,91*,91*,91*,98*,95*,89*
COc1ccccc1/C=C1\SC(=O)N(CCC(=O)NCCCn2ccnc2)C1=O,0,3,-41,1,1,-1,.,.,.,.,.
CCOC(=O)C1=C(COC(=O)c2ccc([N+](=O)[O-])s2)NC(=O)NC1C (centres undefined),76*,75*,32,.,-8,44,82*,87*,52*,18,-3
CCOc1ccc(C(=O)Nc2cccc(C)n2)cc1,80*,87*,19,30,3,91*,-9,83*,98*,94*,87*
CCc1cc[n+](-c2nc3ccccc3nc2C(=C=[N-])C#N)cc1,4,4,1,16,-1,5,.,.,.,.,.
Cc1cc(O)c(-c2cc(C(=O)Nc3cccnc3)[nH]n2)cc1C,-12,2,15,-2,0,71*,-3,-5,66*,46,-5
CCOC(=O)/C(C#N)=C/C=C1/C=CC=CN1C,-3,-7,34,1,-23,3,.,.,.,.,.
Oc1cccc(Nc2ncnc3ccccc23)c1,-1,3,-5,-2,-1,11,.,.,.,.,.
CCc1ccc(NC(=O)C2CCN(S(=O)(=O)c3c(C)noc3C)CC2)cc1,5,-3,15,2,1,2,.,.,.,.,.
N/C(=N\OC(=O)c1ccc(Cl)c([N+](=O)[O-])c1)c1ccccn1,7,-23,16,11,5,39,.,.,.,.,.
O=[N+]([O-])c1ccc2c(c1N1CCCCC1)=NC1(CCCCC1)[N+]=2[O-],12,25,35,-3,-3,1,.,.,.,.,.
CC(NC(=O)c1ccc2c(=O)n3c(nc2c1)CCCCC3)c1ccccc1 (centres undefined),-8,-4,2,.,1,11,.,.,.,.,.
O=C(O)c1cccc(NC(=O)c2cccc(S(=O)(=O)Nc3cccc([N+](=O)[O-])c3)c2)c1,51*,65*,5,-4,-2,30,72*,69*,86*,38,45
COc1ccc(C(=O)Nc2cc(-c3ccc(C)cc3)no2)cc1,-4,-16,12,0,0,1,.,.,.,.,.
CN(C(=O)CSc1cn(CC(=O)N2CCOCC2)c2ccccc12)c1ccccc1,-1,0,8,1,0,3,.,.,.,.,.
O=c1cc(CSc2nnc(Nc3ccccc3F)s2)nc2sccn12,-6,-18,0,2,-1,-10,.,.,.,.,.
